Laboratory results from ChEMBL document CHEMBL4433218, “Behind the Mirror: Chirality Tunes the Reactivity and Cytotoxicity of Chloropiperidines as Potential Anticancer Agents” (ACS Med Chem Lett, 2019).
The source made the active and inactive calls. No cut-off for these calls is given here.

Legend:
DNA [1] = assay: Induction of Escherichia coli pBR322 DNA cleavage in BPE buffer at 5 to 50 uM incubated for 2 hrs by electrophoresis method; type: nucleic-acid assay
In short: (§1)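 Supercoiled pBR322 plasmid (120 ng) incubated with compound at 5 and 50 μM in BPE buffer, 37 °C. Dilutions freshly made in water from 10 mM DMSO stock and added to DNA immediately. Supercoiled, open circular and linear forms resolved on 1% agarose in TAE and stained with GelRed.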

[2] = Stability in pH 7.4 PBS buffer incubated for 1 hr by UPLC-MS analysis; type: physicochemical; conditions: pH 7.4, 1 h
[3] = Permeability across PVDF membrane in PBS buffer of pH 7.4 at 500 uM incubated for 1 hr by UPLC-MS based PAMPA assay; type: ADME; conditions: pH 7.4, 1 h
In short: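 Donor: 500 μM compound in PBS pH 7.4, made from 10 mM DMSO stock. Acceptor: PBS with 5% DMSO. Filter coated with 1% L-α-phosphatidylcholine in n-dodecane. 1 h at room temperature. Initial, donor and acceptor samples quantified by UPLC-MS (C18, 0.1% formic acid water/acetonitrile gradient) against 20 μM caffeine internal standard. Membrane fraction taken by difference. Unreacted and reacted species summed.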

DNA [4] = assay: Induction of Escherichia coli pBR322 DNA cleavage in BPE buffer at 5 to 50 uM incubated for 18 hrs by electrophoresis method; type: nucleic-acid assay; in short: as §1
[5] = biological target: DNA topoisomerase 2-alpha (Homo sapiens) (UniProt P11388); assay: Inhibition of human DNA topoisomerase-2alpha mediated decatenation using kinetoplast DNA as substrate at 5 to 50 uM incubated for 2 to 18 hrs
In short: (§2)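 Human topoisomerase IIα decatenation of kinetoplast DNA, run with a commercial kit. Substrate DNA incubated with compound at 37 °C for 2 and 18 h.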

2008 = assay: Cytotoxicity against human 2008 cells assessed as reduction in cell viability incubated for 72 hrs by MTT assay; type: functional, cell-based; conditions: Homo sapiens, 2008, 72 h
In short: (§3)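 Cell lines kept in log phase at 37 °C, 5% CO2 in RPMI-1640 with 10% fetal calf serum, penicillin 50 units/mL, streptomycin 50 μg/mL, 2 mM L-glutamine. Compounds dissolved in DMSO and added to medium at 0.5% final solvent. Treatment 72 h. Viability read by MTT. IC50 calculated.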

HCT-15 = assay: Cytotoxicity against human HCT15 cells assessed as reduction in cell viability incubated for 72 hrs by MTT assay; type: functional, cell-based; conditions: HCT-15, 72 h; in short: as §3
BXPC-3 = assay: Cytotoxicity against human BxPC3 cells assessed as reduction in cell viability incubated for 72 hrs by MTT assay; type: functional, cell-based; conditions: BXPC-3, 72 h; in short: as §3
[6] = biological target: DNA topoisomerase 2-alpha (Homo sapiens) (UniProt P11388); assay: Inhibition of human DNA topoisomerase-2alpha mediated decatenation using kinetoplast DNA as substrate at 50 uM incubated for 18 hrs; in short: as §2
[7] = Induction of dsDNA (unknown origin) alkylation in BPE buffer at 50 uM incubated for 2 hrs by ESI-MS analysis
In short: (§4)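 Duplex oligodeoxynucleotide at 2 μM final, incubated with compound at 50 μM final in BPE buffer, 37 °C. Compound diluted in water from 10 mM DMSO stock just before use. Analysed by direct-infusion ESI-MS on an Orbitrap in 150 mM ammonium acetate. Adducts and abasic species assigned by mass, 6− charge state.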

[8] = Induction of dsDNA (unknown origin) alkylation in BPE buffer at 50 uM incubated for 18 hrs by ESI-MS analysis; in short: as §4

Sequence of DNA topoisomerase 2-alpha (Homo sapiens) (P11388 whole entry): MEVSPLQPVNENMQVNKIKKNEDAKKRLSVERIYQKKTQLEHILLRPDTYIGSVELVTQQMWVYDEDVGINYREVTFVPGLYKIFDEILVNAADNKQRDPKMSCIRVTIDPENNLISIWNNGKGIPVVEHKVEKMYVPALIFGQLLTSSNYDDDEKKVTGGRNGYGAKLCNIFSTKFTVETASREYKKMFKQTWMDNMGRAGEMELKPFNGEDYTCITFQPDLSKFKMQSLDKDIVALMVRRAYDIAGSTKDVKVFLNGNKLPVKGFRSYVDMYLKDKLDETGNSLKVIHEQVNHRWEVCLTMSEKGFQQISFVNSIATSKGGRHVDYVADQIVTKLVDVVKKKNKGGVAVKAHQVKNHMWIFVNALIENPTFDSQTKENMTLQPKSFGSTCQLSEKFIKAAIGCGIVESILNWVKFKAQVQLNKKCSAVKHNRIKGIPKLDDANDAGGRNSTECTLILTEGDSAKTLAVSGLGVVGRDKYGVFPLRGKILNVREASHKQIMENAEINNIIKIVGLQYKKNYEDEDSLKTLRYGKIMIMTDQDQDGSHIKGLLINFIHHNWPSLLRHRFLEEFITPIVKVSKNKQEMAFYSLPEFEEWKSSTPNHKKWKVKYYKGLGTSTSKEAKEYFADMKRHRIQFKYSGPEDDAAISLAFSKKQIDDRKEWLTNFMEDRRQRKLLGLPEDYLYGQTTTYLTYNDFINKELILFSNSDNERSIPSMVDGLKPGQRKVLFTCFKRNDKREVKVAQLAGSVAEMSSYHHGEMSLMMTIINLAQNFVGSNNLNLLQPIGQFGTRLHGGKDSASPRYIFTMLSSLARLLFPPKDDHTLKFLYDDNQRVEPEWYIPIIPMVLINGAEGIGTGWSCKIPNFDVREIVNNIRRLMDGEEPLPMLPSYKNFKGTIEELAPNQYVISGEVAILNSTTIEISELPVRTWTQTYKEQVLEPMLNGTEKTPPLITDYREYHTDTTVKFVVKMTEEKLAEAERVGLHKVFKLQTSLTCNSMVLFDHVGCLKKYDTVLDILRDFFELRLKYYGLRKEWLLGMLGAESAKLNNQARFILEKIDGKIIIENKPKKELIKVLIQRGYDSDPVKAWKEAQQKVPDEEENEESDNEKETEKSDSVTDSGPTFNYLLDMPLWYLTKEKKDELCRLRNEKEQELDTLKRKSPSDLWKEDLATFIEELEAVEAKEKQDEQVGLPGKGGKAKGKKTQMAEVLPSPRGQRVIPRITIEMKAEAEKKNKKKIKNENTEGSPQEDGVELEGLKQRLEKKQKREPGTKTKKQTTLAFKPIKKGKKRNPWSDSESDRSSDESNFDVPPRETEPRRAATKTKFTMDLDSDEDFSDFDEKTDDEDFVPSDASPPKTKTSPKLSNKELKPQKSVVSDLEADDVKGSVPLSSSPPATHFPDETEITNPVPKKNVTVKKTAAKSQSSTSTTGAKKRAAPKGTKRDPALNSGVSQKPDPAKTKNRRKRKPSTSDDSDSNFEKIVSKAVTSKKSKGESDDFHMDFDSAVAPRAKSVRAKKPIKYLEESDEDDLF

With `CCCCN1CCC[C@H](Cl)C1` the Activity (DNA [1]) was “inactive”, the Stability [2] was “Stable” and the permeability [3] was “Permeable”. The Activity (DNA [4]) was “Active”, the inhibition [5] was “inactive” and the IC50 2008 was 102 nM. The IC50 (HCT-15) was 181 nM and the IC50 (BXPC-3) was 7 nM.

For `CCCCN1CC(Cl)CC(C)(C)C1` (racemic), the inhibition [6] was “Active”, the Activity (DNA [1]) was “inactive” and the Stability [2] was “Stable”. The permeability [3] was “Impermeable”, the Activity (DNA [4]) was “Active” and the Activity [7] was “Active”. It also gave an IC50 2008 of 174 nM, an IC50 (HCT-15) of 254 nM and an IC50 (BXPC-3) of 24 nM. The Activity [8] was “Active”.

For `CCCCN1CCCC(Cl)C1` (racemic), the Activity (DNA [1]) was “inactive”, the Stability [2] was “Stable” and the Activity (DNA [4]) was “Active”. For the same compound, the Activity [7] was “inactive”, the IC50 2008 was 329 nM and the IC50 (HCT-15) was 474 nM. The IC50 (BXPC-3) was 57 nM and the Activity [8] was “Active”.

In the case of `O=C(O)CCCc1ccc(N(CCCl)CCCl)cc1` [CHLORAMBUCIL], the Activity (DNA [1]) is reported as “inactive”, the Activity (DNA [4]) is reported as “Active” and the IC50 2008 is reported as 12500 nM. For the same compound, the IC50 (HCT-15) was 49700 nM and the IC50 (BXPC-3) was 75300 nM.

With `CC1(C)CC(Cl)CN(Cc2ccccc2)C1` (racemic) the inhibition [6] was “Active”, the Activity (DNA [1]) was “inactive” and the Stability [2] was “Stable”. The permeability [3] was “Impermeable”, the Activity (DNA [4]) was “Active” and the IC50 2008 was 107 nM. For the same compound, the IC50 (HCT-15) was 300 nM and the IC50 (BXPC-3) was 6 nM.

With `CCCCN1CCC[C@@H](Cl)C1` the Activity (DNA [1]) was “inactive”, the Stability [2] was “Stable” and the permeability [3] was “Permeable”. The Activity (DNA [4]) was “Active”, the inhibition [5] was “inactive” and the IC50 2008 was 4600 nM. It also gave an IC50 (HCT-15) of 5640 nM and an IC50 (BXPC-3) of 274 nM.
